Measured values published in ChEMBL document CHEMBL4007447, “Synthesis, biological evaluation and molecular docking study of N-(2-methoxyphenyl)-6-((4-nitrophenyl)sulfonyl)benzamide derivatives as potent HIV-1 Vif antagonists” (Eur J Med Chem, 2017).
In brackets after ≈: the same amount, converted by molar mass. Activity calls are given as the source filed them. No cut-off for these calls is given here.

Experiments:
[1] = Cytotoxicity against human H9 cells assessed as reduction in cell viability after 7 days by MTT assay; assay type: cell-based
Procedure, shortened: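 MTT viability assay. H9 at 4×10^4 cells/well or PHA-stimulated PBMCs at 5×10^5 cells/well were incubated with serially diluted compound at 37 °C, 5% CO2 for seven days before MTT read-out. CC50 was calculated; mean ± standard deviation of three separate experiments.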

[2] = tested on: Human immunodeficiency virus 1; experiment: Antiviral activity against HIV1 subtype B NL4-3 infected in human H9 cells assessed as reduction in p24 level after 7 days by ELISA; assay type: functional, cell-based; settings: Human immunodeficiency virus 1, subtype B NL4-3, H9, 168 h
Procedure, shortened: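 H9 cells infected with NL4-3 at MOI 0.03 for 2 h, washed three times, then seeded at 4×10^4 cells/well with serially diluted compound. Incubated 7 days; supernatant p24 measured by in-house ELISA and EC50 calculated. Three separate experiments, mean ± standard deviation.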

[3] = Therapeutic index, ratio of CC50 for human H9 cells to EC50 for HIV1 subtype B NL4-3 infected in human H9 cells
Procedure, shortened: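 Ratio of CC50 to EC50, both measured in H9 cells: MTT cytotoxicity over seven days, and p24 ELISA after 7 days of NL4-3 infection at MOI 0.03.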

[4] = Aqueous solubility in water after 24 to 72 hrs by HPLC based shake flask method; assay type: physicochemical
Procedure, shortened: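 Equilibrium shake-flask solubility: excess compound placed in water, methanol, ethanol, acetonitrile, ethyl acetate or acetone and shaken 24-72 h at 25 °C. Filtered through 0.22 μm membrane, diluted, and quantified by HPLC on a C18 column with methanol/water 70/30 mobile phase and UV 251 nm. n=3, mean ± SD.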

[5] = tested on: Human immunodeficiency virus 1; experiment: Inhibition of HIV1 Vif expressed in TREX-hVif-15 cells co-expressing EYFP-N1-tagged human A3G assessed as reduction in Vif-mediated A3G degradation at 5 to 20 ug/ml after 48 hrs by flow cytometry; assay type: cell-based
Procedure, shortened: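 TREX-hvif-15 cells, in which Vif is under Tet-On control, were plated at 2×10^5 cells/well and grown overnight. At about 80% confluence they were transfected with EYFP-N1-hA3G. After 6 h the cells were washed, and compounds at varied concentrations were added together with doxycycline to induce Vif. Cells were trypsin-harvested 48 h post-transfection, and EYFP-positive cells were measured by flow cytometry. The no-Vif condition was set to 100%.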

Row | EC50 [2] [µM] | solubility thermodynamic [4] [µg/mL] | Structure (SMILES) | CC50 at 168 h [1] [µM] | Ratio CC50/EC50 [3] | inhibition [5]
1 | 216 |  | COc1ccccc1NC(=O)c1c(NCCO)cccc1S(=O)(=O)c1ccc([N+](=O)[O-])cc1 | 154 | 0.713 | 
2 | 240 |  | CNc1ccc(Sc2ccc([N+](=O)[O-])cc2)c(C(=O)Nc2ccccc2OC)c1 | 302 | 1.26 | 
3 | 233 |  | COc1ccccc1NC(=O)c1cc(N(C)C)ccc1Sc1ccc([N+](=O)[O-])cc1 | 182 | 0.781 | 
4 | 1.46 | 120 (≈ 209 µM) | COc1ccccc1NC(=O)c1c(NC(=O)C(N)Cc2ccccc2)cccc1S(=O)(=O)c1ccc([N+](=O)[O-])cc1 (stereo not given) | 216 | 148 | 
5 | 226 |  | COc1ccccc1NC(=O)c1c(N(C)C)cccc1S(=O)(=O)c1ccc([N+](=O)[O-])cc1 | 439 | 1.94 | 
6 | 6.63 |  | COc1ccccc1NC(=O)c1cc(N)ccc1Sc1ccc([N+](=O)[O-])cc1 |  |  | 
7 | 457 |  | COc1ccccc1NC(=O)c1cc(NC(C)=O)ccc1Sc1ccc([N+](=O)[O-])cc1 | 171 | 0.374 | 
8 | 30.6 |  | COc1ccccc1NC(=O)c1c(NS(=O)(=O)c2ccc(C)cc2)cccc1Sc1ccc([N+](=O)[O-])cc1 | 364 | 11.9 | 
9 | 223 |  | COc1ccccc1NC(=O)c1cc(C(F)(F)F)ccc1Sc1ccc([N+](=O)[O-])cc1 |  |  | 
10 | 18.3 |  | COc1ccccc1NC(=O)c1cc(Cl)ccc1Sc1ccc([N+](=O)[O-])cc1 | 483 | 26.4 | 
11 | 172 |  | COc1ccccc1NC(=O)c1c(NS(=O)(=O)c2ccc(C)cc2)cccc1S(=O)(=O)c1ccc([N+](=O)[O-])cc1 |  |  | 
12 | 242 |  | COc1ccccc1NC(=O)c1c(Sc2ccc([N+](=O)[O-])cc2)cccc1N1CCOCC1 |  |  | 
13 | 10.5 |  | COc1ccccc1NC(=O)c1c(N)cccc1[S+]([O-])c1ccc([N+](=O)[O-])cc1 (stereo not given) | 335 | 31.9 | 
14 | 62.2 |  | COc1ccccc1NC(=O)c1sccc1Sc1ccc([N+](=O)[O-])cc1 | 472 | 7.59 | 
15 | 8.24 |  | COc1ccccc1NC(=O)c1c(Sc2ccc([N+](=O)[O-])cc2)cccc1N1CCNCC1 | 30.6 | 3.71 | 
16 | 43.6 |  | COc1ccccc1NC(=O)c1c(NCCO)cccc1Sc1ccc([N+](=O)[O-])cc1 | 265 | 6.08 | 
17 | 51.2 |  | COc1ccccc1NC(=O)c1cscc1Sc1ccc([N+](=O)[O-])cc1 | 518 | 10.1 | 
18 | 147 |  | COc1ccccc1NC(=O)c1cccnc1Sc1ccc([N+](=O)[O-])cc1 | 525 | 3.57 | 
19 | 94.6 |  | COc1ccccc1NC(=O)c1c(N)cccc1Oc1ccc([N+](=O)[O-])cc1 | 202 | 2.14 | 
20 | 1.87 |  | COc1ccccc1NC(=O)c1c(N)cccc1Sc1ccc([N+](=O)[O-])cc1 | 387 | 207 | 
21 | 41.8 |  | COc1ccccc1NC(=O)c1c(NCC(N)=O)cccc1Sc1ccc([N+](=O)[O-])cc1 | 35.5 | 0.849 | 
22 | 187 |  | COc1ccccc1NC(=O)c1c(NS(=O)(=O)c2ccccc2)cccc1Sc1ccc([N+](=O)[O-])cc1 |  |  | 
23 | 176 |  | COc1ccccc1NC(=O)c1c(NS(=O)(=O)c2ccccc2)cccc1S(=O)(=O)c1ccc([N+](=O)[O-])cc1 |  |  | 
24 | 54.7 |  | COc1ccccc1C(=O)Nc1nc(Cl)ncc1Sc1ccc([N+](=O)[O-])cc1 | 480 | 8.78 | 
25 | 214 |  | COc1ccccc1NC(=O)c1c(NCCN)cccc1S(=O)(=O)c1ccc([N+](=O)[O-])cc1 | 211 | 0.986 | 
26 | 249 |  | COc1ccccc1NC(=O)c1cc(F)ccc1Sc1ccc([N+](=O)[O-])cc1 | 502 | 2.02 | 

Row | Structure (SMILES) | EC50 [2] [µM] | solubility thermodynamic [4] [µg/mL] | CC50 at 168 h [1] [µM] | Ratio CC50/EC50 [3] | inhibition [5]
27 | COc1ccccc1NC(=O)c1c(NCCBr)cccc1Sc1ccc([N+](=O)[O-])cc1 | 221 |  |  |  | 
28 | COc1ccccc1NC(=O)c1cc([N+](=O)[O-])ccc1Sc1ccc([N+](=O)[O-])cc1 | 235 |  |  |  | 
29 | CNc1cccc(S(=O)(=O)c2ccc([N+](=O)[O-])cc2)c1C(=O)Nc1ccccc1OC | 278 |  | 200 |  | 
30 | COc1ccccc1NC(=O)c1ccccc1Sc1ccc([N+](=O)[O-])cc1 | 263 |  |  |  | Active
31 | COc1ccccc1NC(=O)c1c(Sc2ccc([N+](=O)[O-])cc2)cccc1[N+](=O)[O-] | 235 |  |  |  | 
32 | COc1ccccc1NC(=O)c1c(NCCN)cccc1Sc1ccc([N+](=O)[O-])cc1 | 45.4 |  |  |  | 
